# ChEMBL document CHEMBL2406979, “Antitumor activity of 2-hydroxycinnamaldehyde for human colon cancer cells through suppression of β-catenin signaling” (J Nat Prod, 2013)
# The source made the active and inactive calls. No cut-off for these calls is given here.
# Tested on: HEK293
# Assay: Inhibition of Wnt/beta-catenin (unknown origin) signaling pathway expressed in HEK293 cells assessed as inhibition of TCF4 transcriptional activity at 5 to 40 uM after 24 hrs by TOPflash reporter gene assay
# Type: cell-based
# Details: Homo sapiens
# In short: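 HEK293 cells seeded at 1.5 × 10^4 per well and cotransfected (Lipofectamine 2000) with TOPflash luciferase reporter 0.1 μg, Renilla 0.005 μg for normalization, pcDNA β-catenin 0.02 μg and TCF4 expression vector 0.004 μg to activate Wnt; 24 h later treated with compound or solvent for 24 h; dual luciferase read-out, Renilla-normalized, relative to vehicle; triplicate.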
smiles,measurement,value
O=C/C=C/c1ccccc1,inhibition,Active
